High-throughput results deposited in PubChem BioAssay by several laboratories.
In the library only some 5.2% were active in any assay of this set; here they are far more common.
ZTA DNA inh = counter-screen for EBNA-1 inhibitors: inhibitors of Epstein-Barr virus ZTA; P03206; ZTA-DNA binding, fluorescence polarization; actives 0.15% (n = 320,000); inhibition, % at 11 µM; AID 2234; in the data active means inhibition above about 33%
Target sequence (P03206 whole entry, looked up): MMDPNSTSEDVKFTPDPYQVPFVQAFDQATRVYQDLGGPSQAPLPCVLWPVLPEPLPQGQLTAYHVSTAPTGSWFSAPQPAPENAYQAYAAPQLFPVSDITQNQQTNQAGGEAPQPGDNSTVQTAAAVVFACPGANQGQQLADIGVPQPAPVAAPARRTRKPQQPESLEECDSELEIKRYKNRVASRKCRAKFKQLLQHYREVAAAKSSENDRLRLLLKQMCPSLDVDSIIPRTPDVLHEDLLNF
PfM18AAP inh = PfM18AAP inhibitors, malaria aminopeptidase, primary screen, biochemical, QFRET, recombinant enzyme; M18 aspartyl aminopeptidase (Plasmodium falciparum 3D7); H-Glu-NHMec fluorogenic cleavage; inhibition, % at 7.35 µM; actives 1.2% (n = 290,000); AID 1822, 2009;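 active means inhibition above the campaign mean inhibition over all tested compounds plus 3 SD, cut at about 28% in these data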;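 further: 0% = plate median of test compound wells and 100% = 2 mM ZnCl2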
NS3 helicase inh = inhibitors of HCV NS3 helicase, primary screen, biochemical, Cy5 molecular beacon fluorescence. actives 0.56% (n = 290,000). inhibition, % at 10.9 µM. NS3 helicase DNA unwinding. AID 1800, 2009;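 active means inhibition above the mean of all tested compounds plus 3 SD, set per campaign, cut at about 35% in these data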;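 further: 0% = DMSO wells and 100% = thioflavine S control wells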
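Compound dosing – single dose, 10.9 µM nominal final, DMSO 0.8% final · System – NS3 helicase fragment of HCV · Buffer or medium – MOPS pH 6.5, MgCl2, DTT, Tween20, BSA · Signal – Cy5 beacon fluorescence read at start and 1 h · Also added – annealed dual-labelled DNA beacon duplex, ATP-started · Schedule – 1 h at 25 °C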
EBNA-1 inhibitor = EBNA-1 DNA-binding inhibitors, primary screen, biochemical, fluorescence polarization; inhibition, % at 14.8 µM; actives 0.34% (n = 300,000); AID 1950, 2009; in the data active means inhibition above about 28%
ALR H2O2 inh = inhibitors of human ALR sulfhydryl oxidase, primary screen, biochemical, H2O2 detection, HRP-luminol luminescence, single point; FAD-linked sulfhydryl oxidase ALR (Homo sapiens), P55789; AID 485317, 2010; actives 3.8% (n = 290,000); inhibition, % (test concentration not listed); purified ALR, DTT oxidation;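 active means mean replicate inhibition above about 79%, with every replicate also reaching it, limit read from the data; inconclusive means only one of the two criteria met; inactive means mean below limit and not every replicate reaching it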
Target sequence (P55789 whole entry, looked up): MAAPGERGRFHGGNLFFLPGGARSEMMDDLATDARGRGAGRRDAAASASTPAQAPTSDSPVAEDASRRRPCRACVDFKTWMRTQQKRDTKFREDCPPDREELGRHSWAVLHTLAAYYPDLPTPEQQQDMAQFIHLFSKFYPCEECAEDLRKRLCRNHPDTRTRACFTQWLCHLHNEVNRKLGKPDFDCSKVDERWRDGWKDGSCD
HCV core dimer = inhibitors of HCV core protein dimerization, primary screen, biochemical, TR-FRET, high-throughput; AID 1899, 2009; actives 0.33% (n = 300,000); TR-FRET GST/Flag-core106 dimerization, 1536-well; inhibition, % at 5 µM;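 active means inhibition above the mean of all tested compounds plus 3 SD, set per screening campaign, cut at about 45% in these data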
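Material: Tagged HCV core106 pair (GST and Flag) | Amount: GST-core106 13.5 nM, Flag-core106 17 nM | Medium: KF-containing HEPES buffer, pH 7.45, DTT, CHAPS, BSA | Reagent: Eu donor and XL665 acceptor anti-tag antibodies | Schedule: 4 h at 22.5 °C | Technique: Time-resolved FRET, ex 340 nm, em 617 and 671 nm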
Starred values were filed as active, the others as inactive; ? = inconclusive; . = not tested or not shown.

SMILES | ZTA DNA inh | PfM18AAP inh | NS3 helicase inh | EBNA-1 inhibitor | ALR H2O2 inh | HCV core dimer
CCCCCCOc1ccc(C(=O)O)cc1 | -7.6 | -5.6 | 0.2 | -12.6 | -8.0 | -0.1
Cc1ccsc1/C=C1/SC(N2CC(C)OC(C)C2)=NC1=O (stereo not drawn) | -6.3 | -1.9 | 0.4 | 0.5 | 99.1* | -2.5
Cc1ccc(NC(=O)c2ccc3nc(N4CCOCC4)sc3c2)c(Cl)c1 | -0.6 | 29.3* | -15.5 | 1.6 | -5.7 | -10.3
O=C(O)c1ccccc1NC(=O)c1ccccc1Nc1ccccc1 | -1.6 | -1.4 | -8.0 | -2.6 | 98.3* | -2.4
O=[N+]([O-])c1ccc(CSc2nc3ccccc3[nH]2)cc1 | -8.8 | -1.9 | -7.5 | -6.1 | . | -6.2
CCC(CC)c1nnc(NC(=O)COc2ccc3c(C)cc(=O)oc3c2)s1 | 3.1 | -9.7 | 2.4 | 1.6 | -3.6 | 4.5
CCOCCCNC(=O)CCN1C(=O)c2ccccc2Sc2ncccc21 | 14.0 | -15.8 | 1.9 | -5.2 | 2.7 | -5.7
Cn1cccc1Cc1nnc(SCC(=O)Nc2ccc3c(c2)OCO3)n1CCc1ccccc1 | 5.2 | 2.2 | -5.4 | -3.1 | 15.2 | 4.3
CN(C)c1ccc(/C=C(/NC(=O)c2ccccc2Cl)C(=O)NCCN2CCOCC2)cc1 | -6.8 | 2.8 | -12.1 | -12.8 | 88.5* | -18.0
Cc1c([N+](=O)[O-])cnc(Sc2ccccc2)c1[N+](=O)[O-] | -0.7 | . | . | -8.6 | 98.6* | 2.5
Cc1c(Cl)cccc1NC(=O)Nc1cc(C(C)(C)C)nn1C | 6.8 | 3.4 | -6.5 | 5.9 | 3.9 | -3.2
O=C(c1ccco1)N1CCN=C1SCc1cccnc1 | -8.8 | -7.4 | 2.5 | 2.4 | 99.0* | -1.0
S=c1[nH]nc(-c2ccncc2)n1/N=C/C=C/c1ccco1 | -6.6 | 30.9* | 28.6 | -0.7 | 65.4 | 0.3
Oc1ccccc1Nc1nc(NCC2CCCO2)c2ccccc2n1 (stereo not drawn) | -4.9 | 0.9 | -19.4 | -7.7 | 98.8* | -7.8
O=[N+]([O-])c1ccc(NNC(=S)Nc2ccc(F)cc2)cc1 | -3.2 | 28.7* | 3.8 | 14.7 | 25.1 | 6.8
COc1ccccc1CNc1ccc(N2CCOCC2)c(C(=O)O)c1 | 6.8 | 3.3 | 4.8 | 14.7 | 98.7* | 2.0
CCN(CCCNC(=O)COc1cc(=O)n(CC)c2ccccc12)c1ccccc1 | 0.6 | 12.0 | -9.2 | 6.9 | 99.0* | -0.5
O=C(O)c1cccc(-c2ccc(/C=N/NC(=O)c3cccnc3)o2)c1 | -3.3 | -2.7 | 10.9 | 8.6 | 1.3 | -12.1
COc1cc(Br)c(/C=C/c2ccc3cccc(O)c3n2)cc1OC | -11.0 | -35.8 | 14.4 | -6.9 | -5.4 | -5.0
Cc1nc(NS(=O)(=O)c2ccccc2)sc1NC(=O)Nc1ccccc1 | 9.8 | 4.8 | 8.3 | 1.9 | 98.6* | -8.2
O=C1CN(c2ccccc2)C(=S)N1C(=O)c1ccccc1 | 9.2 | 0.3 | 20.3 | 14.2 | 97.6* | 15.1
COc1ccc(CCNC(=O)C(C)OC(=O)c2nsc(Cl)c2Cl)cc1OC (stereo not drawn) | 6.1 | -1.3 | 8.1 | 3.0 | -8.8 | 6.4
C=CCOc1c(Br)cc(/C=N/Nc2ccc(C(=O)O)cc2)cc1OCC | 10.5 | 4.0 | 5.5 | -0.3 | 97.4* | 12.8
Cc1nc(Nc2ccccc2)sc1C | 20.8 | 8.3 | -1.9 | 13.6 | 98.6* | 4.8
CCCOc1cccc(C(=O)NCCNC(=O)c2ccc(C)nc2)c1 | -7.6 | 3.9 | 13.4 | 4.4 | 1.2 | -19.4
SMILES | ZTA DNA inh | PfM18AAP inh | NS3 helicase inh | EBNA-1 inhibitor | ALR H2O2 inh | HCV core dimer
Cc1ccc(/C=C/C(=O)NC2CCCCCCC2)o1 | -3.1 | -35.5 | 10.5 | -2.0 | 98.6* | 1.3
CCCSc1cc(NCCOC(=O)CCC)c([N+](=O)[O-])c2nonc12 | -3.5 | -19.6 | -2.7 | -0.9 | 97.0* | 4.5
CN1CCc2c(sc(/N=C/c3cc(Cl)ccc3O)c2C#N)C1 | 5.9 | 4.7 | -1.1 | 0.8 | 2.6 | 1.2
O=C(NCC(c1ccco1)N1CCc2ccccc21)c1ccccc1Cl (stereo not drawn) | -6.1 | . | . | 13.6 | 98.4* | -0.2
CCOC(=O)CC1C(=O)NCCN1S(=O)(=O)c1ccc(NC(C)=O)cc1 (stereo not drawn) | 7.6 | 28.4* | 5.3 | -3.0 | -1.9 | 4.7
N#Cc1ccccc1NS(=O)(=O)c1cc2c3c(c1)CCC(=O)N3CCC2 | -14.4 | . | . | -3.4 | . | -10.7
CCCCOc1ccc(C(=O)NCC(=O)N(C)CC(=O)Nc2ccc(N3CCOCC3)cc2)cc1 | 5.4 | . | . | 0.4 | 40.8 | -3.5
CC(C)c1ccc(NC(=O)COC(=O)c2cc(=O)[nH]c3ccccc23)cc1 | -11.6 | . | . | . | 0.0 | .
CC(C)(C)C1CCc2c(sc(NC(=O)C3CC=CCC3C(=O)O)c2C#N)C1 (stereo not drawn) | 9.2 | 0.7 | 35.7 | -2.6 | 96.9* | 18.0
Cc1nc(CCNC(=O)CC2C(=O)NCCN2CC(C)C)nc2c1CCC2 (stereo not drawn) | 3.0 | 2.6 | -9.6 | 10.6 | -0.8 | 3.0
Cc1ccc(C)c(OCC(O)CN2CCC(Cc3ccccc3)CC2)c1 (stereo not drawn) | -19.3 | 10.3 | -67.7 | -4.8 | -5.9 | -8.4
Cc1cccc(C(=O)NC(=S)Nc2ccccc2C(=O)O)c1 | -10.8 | 4.3 | 11.1 | -12.2 | 98.7* | -2.7
O=C(c1ccoc1)N1CCCC(N2CCN(c3cccc(Cl)c3)CC2)C1 (stereo not drawn) | . | 3.6 | 2.8 | . | 93.2* | .
COc1cccc(/C=N/NC(=O)NC2CCCCC2)c1O | 7.5 | -1.7 | -8.5 | 4.7 | 89.8* | -1.5
CN(C)CCCNS(=O)(=O)c1cc(Cl)ccc1Cl | -18.3 | -7.8 | -2.5 | 3.3 | -4.2 | -0.6
CCCCc1cc(=O)oc2c(C)c(OCC(=O)NCC3CCC(C(=O)O)CC3)ccc12 (stereo not drawn) | -12.9 | 12.5 | 11.7 | -5.3 | . | 1.6
CCCc1nc(SCC(=O)NC2CCCC2)c2ccccc2n1 | -4.5 | 3.2 | 8.1 | 4.6 | . | -5.0
N=C1/C(=C\c2ccc(SCc3ccccc3)o2)C(=O)N=C2SC(CC(=O)N3CCOCC3)=NN12 | -16.9 | -2.8 | 6.5 | 0.5 | 98.3* | 7.6
Cc1ccc2c(c1)Sc1c(ccc3ccccc13)N2 | 8.5 | 28.3* | -0.3 | 12.1 | 0.2 | -6.8
CC(Cc1ccc(O)c(O)c1)C(C)Cc1ccc(O)c(O)c1 (stereo not drawn) | -5.1 | . | . | -5.1 | 99.0* | 6.1
NC(=O)CSc1nc2ccccc2c(=O)n1-c1ccccc1 | -7.0 | -1.4 | 0.9 | -1.4 | -3.7 | 7.3
CC1CCN(S(=O)(=O)c2ccc(C(=O)Nc3sccc3C(N)=O)cc2)CC1 | -10.1 | 2.1 | -3.9 | -4.1 | 8.8 | 6.3
NC(=O)c1nc(C(=O)N2CCN(c3ccccc3)CC2)c2ccccc2n1 | 4.2 | . | . | . | . | .
